Activity calls are given as the source filed them. The calls are words filed in the database; no cut-off is given here.
Experiments:
[1] = test system: Jurkat; assay: Induction of apoptosis in human Jurkat cells assessed as activation of caspase 3 after 24 hrs by flow cytometry; format: functional, cell-based
Method in brief: (§1)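 Jurkat cells were exposed (500 nM) for 24 h, then harvested and incubated in HBSS with cell-permeable FITC-DEVD-fmk (caspase-3) or FITC-[…]-fmk (caspase-9) for 1 h at 37 °C. After washing, cells were read by flow cytometry on FL-1. Results are fold increase over control.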

[2] = test system: Jurkat; assay: Effect on mitochondrial membrane potential depolarization in human Jurkat cells after 24 hrs by flow cytometry; format: functional, cell-based
Method in brief: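 Jurkat cells after 24 h exposure were loaded with JC-1 (1 µM in HBSS) for 10 min at 37 °C, washed and analyzed by flow cytometry. The percentage of cells with low mitochondrial potential was recorded.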

[3] = test system: A549; assay: Disruption of tubulin network in human A549 cells assessed as disaggregation of microtubules at 5 uM […]; format: functional, cell-based
[4] = biological target: DNA topoisomerase 1 (Homo sapiens) (UniProt P11387); assay: Inhibition of human topoisomerase 1-mediated relaxation of supercoiled pBR322 DNA at 200 uM by agarose gel electrophoresis
Method in brief: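 Supercoiled pBR322 was incubated with 5 units of human topoisomerase I for 30 min at 37 °C in 50 mM Tris-HCl pH 7.8, 50 mM KCl, 10 mM MgCl2, 1 mM DTT, 1 mM EDTA, with drug 0.5–200 µM. Reactions were stopped with SDS and proteinase K, run on 1% agarose at 20 V overnight, stained with ethidium bromide, and bands quantified. Ethidium-containing gels were also run.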

[5] = test system: Jurkat; assay: Cell cycle arrest in human Jurkat cells assessed as accumulation at G1 phase at 62.5 nM after 24 hrs by flow cytometry; format: functional
Method in brief: (§2)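 Exponentially growing Jurkat cells (5 × 105) were exposed to compound for 24 h. Cells were then fixed in ice-cold 70% ethanol, lysed with RNase A-containing buffer and stained with propidium iodide. DNA-content histograms from flow cytometry gave G1, S and G2/M fractions.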

[6] = test system: Jurkat; assay: Cell cycle arrest in human Jurkat cells assessed as accumulation at S phase at 32 nM after 24 hrs by flow cytometry; format: functional; method in brief: as §2
[7] = test system: A549; assay: Disruption of tubulin network in human A549 cells assessed as disaggregation of microtubules at 2.5 uM […]; format: functional, cell-based
[8] = test system: LoVo; assay: Growth inhibition of human doxorubicin-resistant LoVo cells after 72 hrs by MTT assay; format: functional
Method in brief: (§3)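 Growth inhibition by MTT after 72 h incubation. Resistant sublines: LoVoDoxo and MCF-7 MDR were kept in 0.1 µg/mL doxorubicin; CEMVbl-100 was selected against vinblastine. GI50 given as mean ± SEM of three independent experiments. Resistance index is resistant-line GI50 over parental GI50.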

[9] = test system: Jurkat; assay: Cell cycle arrest in human Jurkat cells assessed as accumulation at G1 phase at 32 nM after 24 hrs by flow cytometry; format: functional; method in brief: as §2
[10] = test system: K562; assay: Antitumor activity against human K562 cells; format: functional
Method in brief: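 Run by the NCI in its in vitro disease-oriented screen of about 60 human tumour cell lines. For each line it reports pGI50 (50% net growth inhibition), pTGI (total growth inhibition) and pLC50 (50% net cell death), each as –log molar concentration. Where an effect was not reached within the tested range, the highest tested concentration was used.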

[11] = test system: Jurkat; assay: Cell cycle arrest in human Jurkat cells at mitosis at 0.5 uM after 24 hrs; format: functional
Method in brief: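 Exponentially growing Jurkat cells were exposed for 24 h, then pelleted at 400g for 5 min. Hypotonic KCl (75 mM, 4 °C) was applied for 20 min, followed by methanol–acetic acid (3:1) fixation and Giemsa staining. 400 cells per treatment were scored microscopically; mitotic index is the fraction with mitotic figures. Three independent experiments, mean ± SEM.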

[12] = test system: Jurkat; assay: Cell cycle arrest in human Jurkat cells assessed as accumulation at S phase at 62.5 nM after 24 hrs by flow cytometry; format: functional; method in brief: as §2
[13] = test system: Jurkat; assay: Cell cycle arrest in human Jurkat cells assessed as accumulation at G2/M phase at 125 nM after 24 hrs by flow cytometry; format: functional; method in brief: as §2
[14] = test system: Jurkat; assay: Cell cycle arrest in human Jurkat cells assessed as accumulation at G1 phase at 500 nM after 24 hrs by flow cytometry; format: functional; method in brief: as §2
[15] = test system: LoVo; assay: Growth inhibition of human LoVo cells after 72 hrs by MTT assay; format: functional; method in brief: as §3
[16] = test system: Salmonidae; assay: Binding affinity to salmon testes DNA by spectrophotometric titration method
Method in brief: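 Absorption titration of salmon testes DNA into a constant drug concentration at varying [drug]/[DNA] ratios. ETN buffer (10 mM Tris, 1 mM EDTA, 10 mM NaCl), pH 7.0, 25 °C. Scatchard isotherms were fitted to the McGhee–von Hippel model for intrinsic binding constant and site size.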

[17] = test system: Jurkat; assay: Induction of apoptosis in human Jurkat cells after 24 hrs by flow cytometry; format: functional, cell-based
Method in brief: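 Jurkat cells after 24 h exposure were stained with Annexin V-FITC plus propidium iodide. Flow cytometry used 488 nm excitation, with emission filters at 525 and 585 nm.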

[18] = test system: Jurkat; assay: Cell cycle arrest in human Jurkat cells assessed as accumulation at S phase at 500 nM after 24 hrs by flow cytometry; format: functional; method in brief: as §2
[19] = test system: Jurkat; assay: Cell cycle arrest in human Jurkat cells assessed as accumulation at G1 phase at 125 nM after 24 hrs by flow cytometry; format: functional; method in brief: as §2
[20] = test system: Jurkat; assay: Effect on mitochondrial dysfunction in human Jurkat cells assessed as decrease in 10-N-nonyl-acridine-orange fluorescence intensity after 24 hrs by flow cytometry; format: functional, cell-based
Method in brief: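 Jurkat cells after 24 h exposure were resuspended in HBSS with hydroethidine (2.5 µM, ROS) or NAO (100 nM, cardiolipin oxidation) for 30 min at 37 °C. Flow cytometry used 488 nm excitation, with emission at 585 nm (HE) or 530 nm (NAO). Mean ± SEM of three experiments.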

[21] = test system: Jurkat; assay: Induction of apoptosis in human Jurkat cells assessed as activation of caspase 9 after 24 hrs by flow cytometry; format: functional, cell-based; method in brief: as §1
[22] = test system: LoVo; assay: Resistance index, Ratio of GI50 for human doxorubicin-resistant LoVo cells to GI50 for human LoVo cells; format: functional; method in brief: as §3
[23] = test system: UO-31; assay: Antitumor activity against human UO31 cells; format: functional
Method in brief: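 NCI 60-cell-line screen. Parameters were GI50 (50% net growth inhibition), TGI and LC50, each reported as –log molar concentration. Where an effect was not reached within the tested range, the highest tested concentration was used in the calculation.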

[24] = read-out: Log LC50 (the source's name) (converted)

DNA topoisomerase 1 (Homo sapiens), sequence (P11387 whole entry): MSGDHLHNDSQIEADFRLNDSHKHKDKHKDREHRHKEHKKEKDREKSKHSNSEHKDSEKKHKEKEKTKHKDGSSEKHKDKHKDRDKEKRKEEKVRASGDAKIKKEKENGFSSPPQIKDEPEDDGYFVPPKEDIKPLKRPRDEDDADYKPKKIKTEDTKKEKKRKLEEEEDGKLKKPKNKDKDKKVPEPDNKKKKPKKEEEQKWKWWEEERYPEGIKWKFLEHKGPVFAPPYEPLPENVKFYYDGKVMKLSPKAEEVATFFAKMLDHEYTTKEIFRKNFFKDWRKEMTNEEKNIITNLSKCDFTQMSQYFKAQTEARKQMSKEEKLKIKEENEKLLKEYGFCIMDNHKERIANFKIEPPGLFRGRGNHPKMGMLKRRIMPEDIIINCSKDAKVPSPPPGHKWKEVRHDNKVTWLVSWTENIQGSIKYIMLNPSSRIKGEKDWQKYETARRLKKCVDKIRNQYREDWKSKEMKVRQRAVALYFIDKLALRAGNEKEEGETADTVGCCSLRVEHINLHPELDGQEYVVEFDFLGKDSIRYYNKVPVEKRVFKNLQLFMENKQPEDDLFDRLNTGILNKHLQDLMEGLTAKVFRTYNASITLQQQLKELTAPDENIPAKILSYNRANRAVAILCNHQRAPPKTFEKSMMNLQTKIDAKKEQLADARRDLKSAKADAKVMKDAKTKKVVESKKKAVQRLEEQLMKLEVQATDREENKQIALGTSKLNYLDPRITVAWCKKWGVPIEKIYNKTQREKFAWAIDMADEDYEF

Q: What does the source list for `COc1ccc2c(c1)[nH]c(=O)c1c3ccccc3cn21`?
A: Activity [1]: Active; Activity [2]: Dose-dependent effect; Activity [3]: Active; Activity [4]: Active; Activity [5]: 3.4%; Activity [6]: 44.1%; Activity [7]: Active; GI50 [8]: 130 nM; Activity [9]: 27.1%; GI50 [10]: 8.91 nM; CC50 [10, 24]: 5.13 µM; TGI ([10]; read-out: pTGI (converted)): 1020 nM; Activity [11]: 50%; Activity [12]: 53.5%; Activity [13]: 59.2%; Activity [14]: 0.1%; GI50 [15]: 130 nM; K [16]: 2.7 10^5/M; Activity [17]: Dose-dependent effect; Activity [18]: 49.1%; Activity [19]: 2.2%; Activity [20]: Active; Activity [21]: Active; RatioGI50 [22]: 1

Q: Which results are given for `O=c1[nH]c2ccccc2n2cc3ccccc3c12`?
A: GI50 [23]: 12.6 µM; CC50 [23, 24]: 56.2 µM; TGI ([23]; read-out: pTGI (converted)): 26.9 µM

Source: ChEMBL document CHEMBL1144782, “Isoindolo[2,1-a]quinoxaline derivatives, novel potent antitumor agents with dual inhibition of tubulin polymerization and topoisomerase I” (2008)
